Bioassay records (PubChem BioAssay)
PolyA inhibitor – blocks polyadenylation in yeast reporter cells; AID 1875; S. cerevisiae SKY197-pL101 polyadenylation reporter, beta-gal luminescence; efflux-impaired pdr1/pdr3 knockout yeast; score 100 = 6 SD above DMSO; activity score, % at 12 µM; 300,000 tested, 0.02% active;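 active = lowest replicate activity score at least 50, where 100 means six control SD above control mean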;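 note: yeast exposed to compound for 9 h at 30 °C; higher score means more reporter readthrough which indicates perturbed polyadenylation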
A3G deaminase – blocks human APOBEC3G single-stranded DNA deamination | 330,000 tested, 0.28% active | Q9HC16 | AID 493012 | inhibition, % at 20 µM | recombinant A3G, ssDNA deamination FAM/TAMRA fluorescence;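 active = inhibition of at least 40% at 20 µM, with no more than 30% in the related APOBEC3A deaminase screen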;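 note: plate controls were DMSO wells with A3G for no effect and wells lacking A3G enzyme for full effect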
A3A deaminase – human APOBEC3A DNA deaminase inhibition. P31941. recombinant A3A, FAM/TAMRA ssDNA deamination fluorescence. inhibition, % at 20 µM. 330,000 tested, 0.41% active;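 active = at least 40% inhibition at 20 µM here, with at most 30% in a related deaminase screen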;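 note: plate controls were A3A with DMSO for no effect and wells lacking A3A enzyme for full effect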
Arr AP2 block – human beta-arrestin and AP2 interaction inhibition; AID 504490; 340,000 tested, 0.31% active; inhibition, % at 10 µM; FITC-arrestin peptide / GST-AP2 beads, flow cytometry; AP2 beta2 appendage carries R879A mutation;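 active = inhibition above a set limit, near 3 SD of compounds lacking own fluorescence, cut at about 54% in these data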;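 note: plate controls were DMSO wells for no effect and 5 µM unlabelled arrestin peptide for full effect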
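System: GST-tagged AP2 beta2-adaptin appendage (R879A) on 4 µm glutathione beads / Reagent: FITC-arrestin peptide, 50 nM / Detection: HyperCyt-sampled flow cytometry, FL1 channel, ex 488/em 535 nm / Timing: 12 min plus 1 h, RT / Buffer or medium: PBS plus Tween 20 (0.05%) and BSA (0.1%)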
UCH37 DUB inh – human UCH37 deubiquitinating enzyme inhibition; 330,000 tested, 0.33% active; inhibition, % (no concentration beside the values); purified proteasome/UCH37, Ub-AMC cleavage fluorescence;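 active = mean inhibition over replicate wells above about 20%, limit read from the data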;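 note: 0% = compound-free wells with enzyme and 100% = wells lacking proteasome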
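System: Proteasome-associated human UCH37 deubiquitinase; Input: 0.15 nM proteasome in added enzyme buffer; Also added: Ub-AMC substrate from 1 µM stock; Incubation: 30 min compound-proteasome preincubation then 25 min substrate reaction, room temperature; Detection: fluorescence, ex 355 nm, em 460 nm; Read-out: % inhibition of Ub-AMC cleavage fluorescence; Benchmarks: no-proteasome and no-compound wells.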
AHR activator – activators of human aryl hydrocarbon receptor; P35869; AHR-responsive luciferase reporter cells, luminescence; activation, % at 5 µM; 320,000 tested, 2.5% active; AID 2796; in the data active = activation above about 47%;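 note: 0% = vehicle wells and 100% = reference agonist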
Target sequence (P35869 whole entry, looked up): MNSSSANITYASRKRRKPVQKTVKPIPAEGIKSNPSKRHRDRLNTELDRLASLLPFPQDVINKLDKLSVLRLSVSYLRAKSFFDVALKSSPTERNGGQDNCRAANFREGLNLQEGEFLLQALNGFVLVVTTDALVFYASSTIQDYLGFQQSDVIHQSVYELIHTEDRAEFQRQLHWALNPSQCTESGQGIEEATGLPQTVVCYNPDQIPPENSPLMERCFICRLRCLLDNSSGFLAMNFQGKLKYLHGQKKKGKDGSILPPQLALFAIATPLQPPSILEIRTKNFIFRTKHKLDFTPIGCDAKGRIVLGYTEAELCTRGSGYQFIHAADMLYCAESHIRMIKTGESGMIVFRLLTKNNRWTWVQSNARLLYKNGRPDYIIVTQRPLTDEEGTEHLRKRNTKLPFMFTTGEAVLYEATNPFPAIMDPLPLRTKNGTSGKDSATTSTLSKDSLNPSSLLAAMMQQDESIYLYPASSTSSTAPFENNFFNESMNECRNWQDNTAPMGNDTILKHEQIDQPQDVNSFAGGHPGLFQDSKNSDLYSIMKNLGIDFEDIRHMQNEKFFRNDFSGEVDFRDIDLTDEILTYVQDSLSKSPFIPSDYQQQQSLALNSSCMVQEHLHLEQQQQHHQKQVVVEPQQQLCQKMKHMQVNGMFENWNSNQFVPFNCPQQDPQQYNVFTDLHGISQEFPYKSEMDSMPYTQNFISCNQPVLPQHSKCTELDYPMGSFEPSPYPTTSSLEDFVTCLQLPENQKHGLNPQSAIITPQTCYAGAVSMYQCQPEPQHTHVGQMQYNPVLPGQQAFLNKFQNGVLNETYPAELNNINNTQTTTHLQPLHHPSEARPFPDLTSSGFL
Arr AP2 CP1 – inhibitors of human beta-arrestin and AP2 interaction; shares compounds with Arr AP2 block; GST-AP2 beads, FITC arrestin peptide binding, flow cytometry; GST-fused beta2-adaptin appendage, R879A mutant; inhibition, % at 10 µM; 1,300 tested, 2% active; AID 504908;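 active = inhibition above a set limit, roughly 3 SD of non-fluorescent compound noise, cut at about 38% in these data; inactive = inhibition at or below that limit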;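 note: loss of bead fluorescence from 50 nM FITC arrestin peptide bound to appendage; 0% = negative control wells and 100% = excess unlabelled arrestin peptide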
GST-FITC bead – GST-GSH bead binding interference, counter-screen. shares compounds with Arr AP2 block. GST-fluorescein binding to GSH beads, fluorescence. inhibition, % at 10 µM. 1,300 tested, 2% active;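 active = inhibition above 50%, about 3 SD of the inhibition seen with non-fluorescent compounds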;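 note: fluorescein maleimide labelled GST captured on 4 micron glutathione beads; higher means more loss of bead fluorescence from quenching or blocked binding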
Active calls of the source: *; i = inactive; nt = no result given. Shown are actives, neighbours in structure and some others; about 3.4% of the full set was active somewhere.

SMILES	PolyA inhibitor	A3G deaminase	A3A deaminase	Arr AP2 block	UCH37 DUB inh	AHR activator	Arr AP2 CP1	GST-FITC bead
Nc1ccc(N(c2ccccc2)c2ccc(N)cc2)cc1	-12.8	-3.3	-3.7	59.3*	2.3	-3.4	9.8	15.8
O=C(CCC(=O)Nc1cccc([N+](=O)[O-])c1)NN=Cc1cccs1	nt	nt	nt	nt	2.8	nt	nt	nt
COc1cc(NC(=O)C(C)Oc2ccccc2)c(C(=O)O)cc1OC (stereo unspecified)	26.8	-1.0	-0.9	-0.7	4.4	-2.1	-5.7	-4.6
COc1ccc(OC)c(C=NNC(=O)CN2CCSCC2)c1	nt	nt	nt	nt	i	nt	nt	nt
CC(=NOC(=O)C1CC1)C1CC1c1ccc(F)cc1 (stereo unspecified)	nt	nt	nt	nt	0.8	nt	nt	nt
Cn1nnnc1NCc1ccc(Cl)cc1	7.2	-3.4	-1.5	57.1*	-1.8	1.0	-1.4	-10.5
O=C(C[n+]1ccccc1)NN=Cc1c(F)cccc1Cl	nt	nt	nt	nt	1.0	nt	nt	nt
O=[N+]([O-])c1ccc(/C=C/c2ccc3ccccc3n2)cc1	-24.7	-4.5	2.5	-12.2	3.2	-16.2	nt	nt
Cc1nc(NC(=O)c2ccccc2)sc1-c1csc(Nc2cccc(Cl)c2)n1	-18.9	-8.2	-4.6	nt	nt	21.7	nt	nt
O=C(NN=Cc1ccncc1)c1cccc(S(=O)(=O)N2CCCC2)c1	nt	nt	nt	nt	5.0	nt	nt	nt
COc1ccc(C(C)=NNc2nncc3ccccc23)cc1	nt	nt	nt	nt	3.2	nt	nt	nt
O=C(Cn1ccc([N+](=O)[O-])n1)N1CCc2ccccc21	-20.6	1.3	5.0	-7.2	2.1	-0.6	nt	nt
CN1CCN(S(=O)(=O)c2cccc(C(=O)NC3CCCC3)c2)CC1	-6.4	-9.3	0.5	60.1*	-1.7	-1.8	2.9	3.3
CCc1nnc(SCC(=O)Nc2ccc(C(C)=O)cc2)nc1CC	-19.6	-0.8	-0.7	82.7*	nt	18.7	17.9	1.4
O=C(NNC1=NS(=O)(=O)c2ccccc21)c1ccc(Cl)cc1	10.5	-10.7	-3.7	57.6*	11.3	24.9	-11.1	-0.3
Cc1nc(C)c(C(=O)O)c(-c2cccs2)c1C(=O)O	15.8	-3.2	-3.2	74.3*	2.6	-1.6	-8.5	-3.4
CCn1nnnc1NCc1ccc(Cl)cc1	1.5	-9.8	-5.6	19.5	2.1	4.4	nt	nt
Cc1ccc(S(=O)(=O)NN=Cc2cc(Br)c(C)o2)cc1	nt	nt	nt	nt	5.4	nt	nt	nt
Cc1ccc(C=NNC(=O)Cc2ccc(Cl)cc2)c(O)c1	nt	nt	nt	nt	0.9	nt	nt	nt
O=[N+]([O-])c1ccc(NS(=O)(=O)c2cccc3cccnc23)cc1	8.1	-3.9	-4.4	55.4*	7.6	1.0	-1.9	-1.9
Cc1cc(C)nc(NN=Cc2ccccc2)n1	nt	nt	nt	nt	5.0	nt	nt	nt
COc1ccc(-c2nn(-c3ccccc3)cc2/C=N/O)cc1OC	-22.1	-8.5	-4.2	3.9	nt	38.2	nt	nt
O=c1c2ccccc2nc(COc2ccccc2)n1/N=C/c1ccc(O)cc1O	-16.3	-6.5	-3.9	37.2	nt	0.7	nt	nt
COCCNC(=O)c1cccc(S(=O)(=O)N2CC3(C)CC2CC(C)(C)C3)c1 (stereo unspecified)	27.3	-1.9	-2.0	62.6*	1.7	-1.6	-2.2	1.1
COc1ccc(N2CCN(C(CNS(=O)(=O)c3cc(F)ccc3F)c3cccnc3)CC2)cc1 (stereo unspecified)	3.2	-1.9	-1.0	84.2*	3.9	-2.0	16.4	-11.4
SMILES	PolyA inhibitor	A3G deaminase	A3A deaminase	Arr AP2 block	UCH37 DUB inh	AHR activator	Arr AP2 CP1	GST-FITC bead
O=C(CSc1cccc[n+]1[O-])NC(=O)c1ccc(OC(F)F)cc1	6.9	0.6	0.5	54.3*	0.6	0.1	-9.4	-2.1
O=C(N/N=C/c1ccco1)c1cc(-c2ccc3ccccc3c2)n[nH]1	-12.0	-6.4	0.4	55.7*	nt	2.8	5.2	-10.6
Cc1cccc(C)c1-n1c(C)cc(/C=C2\NC(=O)NC2=O)c1C	-24.2	-4.3	-1.0	26.5	1.2	15.2	nt	nt
CCCCNC(=O)ON=C(N)CS(=O)(=O)C(C)(C)C	nt	nt	nt	nt	1.4	nt	nt	nt
COC(=O)c1ccc(COc2ccccc2C=NNS(=O)(=O)c2ccccc2)cc1	nt	nt	nt	nt	0.9	nt	nt	nt
Nc1nonc1-n1nnc(C(=O)NN=Cc2ccccc2)c1CN1CCc2ccccc21	nt	nt	nt	nt	1.1	nt	nt	nt
Clc1ccc(-c2csc(N/N=C/c3ccc4c(c3)OCO4)n2)cc1	-1.8	-9.9	0.4	79.1*	nt	63.3*	-2.5	1.2
CCOc1ccc(C(CC(=O)O)NC(=O)c2sc3ccccc3c2Cl)cc1 (stereo unspecified)	-16.2	3.2	0.2	104.2*	-1.4	0.3	-4.5	-4.4
CCOc1ccccc1NC(=S)N1CCN(c2ccc(O)cc2)CC1	11.3	-4.7	-2.0	-14.3	-0.8	1.0	nt	nt
Cc1ccc(-n2[nH]c3c4c(ccc3c2=O)C(=O)c2ccccc2C4=O)cc1	23.5	-5.5	-2.0	-13.0	1.6	0.5	nt	nt
O=C(CN(Cc1ccco1)S(=O)(=O)c1ccccc1)NN=Cc1ccccc1C(=O)O	nt	nt	nt	nt	5.1	nt	nt	nt
Oc1cc2c(cc1C(c1ccc(Br)cc1)N1CCCC1)OCO2 (stereo unspecified)	nt	-2.8	1.7	60.5*	3.8	nt	11.2	18.2
COc1cc(C(=O)NC2CCCCC2)ccc1OCc1ccc(Cl)cc1Cl	8.7	1.6	0.5	106.0*	2.1	1.6	-8.1	-2.3
CCC(CC)NC(=O)CON=Cc1ccccc1OC(F)F	nt	nt	nt	nt	2.0	nt	nt	nt
O=C(NN=C1CC2CC=CC12)c1ccccc1Cl (stereo unspecified)	nt	nt	nt	nt	3.0	nt	nt	nt
COc1ccc(Cl)cc1NC(=O)COC(=O)C1CCCCC1	nt	-5.9	-6.1	56.7*	-1.9	1.4	6.3	-7.3
